The RNAGym collection of RNA variant scans (doi:10.1038/s41586-018-0170-7)

B1: tRNA (parent)
chain: GUUCCGUUGGCGUAAUGGUAACGCGUCUCCCUCCUAAGGAGAAGACUGCGGGUUCGAGUCCCGUACGGAACG

Variants of: B1
Test: yeast fitness, log relative to wild type (ln ratio); higher = fitter; tRNA-Arg(CCU), competitive growth, 37 C, 1 M NaCl
Outline: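 Fitness is the natural log of a genotype's generation count divided by that of the wild type. A combinatorial library of tRNA-Arg(CCU) variants sat on a HIS3 centromeric plasmid in BY4742 lacking the chromosomal gene, from two independent transformations. Pools grew 4 generations in SC-HIS at 30 °C, then ~6.5 generations (~26.5 h) in SC-HIS 1M NaCl at 37 °C, with three outputs per input. Generations came from OD-scaled log2 output/input frequency, inverse-variance weighted across replicates, with variants counted by 125 bp paired-end Illumina sequencing.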

Compared with GUUCCUUUGGCGUAAUGGUAACGCGUCUCCCUCCUAAGGAGAAGAUUGCGGGUUCGAGUCCCGUACGGAAUG, AUUCCUUUGGCGUAAUGGUAACGCGUCUCCCUCCUAAGGAGAAGAUUGCGGGUUCGAGUCCCGUACGGGGCG is higher in “yeast fitness (ln)” value: -0.413 for the first, -0.203 for the second.

Compared with GCUCCUUUGGCGUAAUGGUAACGCGUUUCCCUCCUAAGGAGAAGACUGCGGGUUCGAGUCCCGUAAGGAACG, AGUCCGUUGGCGUAAUGGUAACGCGUUUCCCUCCUAAGGAGACGACUGCGGGUUCGAGUCCCGUAUGGAGUG is lower in “yeast fitness (ln)” value: -0.24 for the first, -0.383 for the second.

Compared with AUUCCAUUGGCGUAAUGGUAACGCGUUUCCCUCCUAAGGAGACGACUGCGGGUUCGAGUCCCGUACGGAACG, AGUCCGUUGGCGUAAUGGUAACGCGUUUCCCUCCUAAGGAGACGAUUGCGGGUUCGAGUCCCGUAUGGAGCG is higher in “yeast fitness (ln)” value: -0.204 for the first, -0.172 for the second.

First: AGUCCGUUGGCGUAAUGGUAACGCGUUUCCCUCCUAAGGAGAAGAUUGCGGGUUCGAGUCCCGUAUGGGGCG
Second: AUUCCUUUGGCGUAAUGGUAACGCGUCUCCCUCCUAAGGAGAAGAUUGCGGGUUCGAGUCCCGUACGGAUUG
The “yeast fitness (ln)” value of the first is lower: -0.231 for the first, -0.185 for the second.

Compared with GGUCCUUUGGCGUAAUGGUAACGCGUUUCCCUCCUAAGGAGAAGACUGCGGGUUCGAGUCCCGUAUGGAUCG, GCUCCAUUGGCGUAAUGGUAACGCGUUUCCCUCCUAAGGAGAAGAUUGCGGGUUCGAGUCCCGUACGGGUUG is higher in “yeast fitness (ln)” value: -0.342 for the first, -0.295 for the second.

Going from GGUCCAUUGGCGUAAUGGUAACGCGUCUCCCUCCUAAGGAGACGACUGCGGGUUCGAGUCCCGUACGGGGUG to GUUCCAUUGGCGUAAUGGUAACGCGUUUCCCUCCUAAGGAGAAGACUGCGGGUUCGAGUCCCGUACGGGUUG, the “yeast fitness (ln)” value falls from -0.233 to -0.416.

Going from AUUCCUUUGGCGUAAUGGUAACGCGUUUCCCUCCUAAGGAGACGAUUGCGGGUUCGAGUCCCGUACGGAGCG to GGUCCGUUGGCGUAAUGGUAACGCGUCUCCCUCCUAAGGAGAAGAUUGCGGGUUCGAGUCCCGUAUGGGGCG, the “yeast fitness (ln)” value rises from -0.385 to -0.174.

Going from ACUCCGUUGGCGUAAUGGUAACGCGUUUCCCUCCUAAGGAGACGAUUGCGGGUUCGAGUCCCGUAAGGGGUG to GCUCCUUUGGCGUAAUGGUAACGCGUCUCCCUCCUAAGGAGAAGAUUGCGGGUUCGAGUCCCGUAUGGAUCG, the “yeast fitness (ln)” value rises from -0.158 to -0.0353.

First: AGUCCUUUGGCGUAAUGGUAACGCGUUUCCCUCCUAAGGAGAAGACUGCGGGUUCGAGUCCCGUAUGGAAUG
Second: GGUCCGUUGGCGUAAUGGUAACGCGUCUCCCUCCUAAGGAGACGACUGCGGGUUCGAGUCCCGUAUGGGGUG
The “yeast fitness (ln)” value of the first is lower: -0.522 for the first, -0.304 for the second.

First: GGUCCGUUGGCGUAAUGGUAACGCGUCUCCCUCCUAAGGAGAAGAUUGCGGGUUCGAGUCCCGUAUGGGUUG
Second: AUUCCAUUGGCGUAAUGGUAACGCGUCUCCCUCCUAAGGAGAAGACUGCGGGUUCGAGUCCCGUACGGGGCG
The “yeast fitness (ln)” value of the first is lower: -0.349 for the first, -0.104 for the second.

Compared with AGUCCGUUGGCGUAAUGGUAACGCGUCUCCCUCCUAAGGAGACGAUUGCGGGUUCGAGUCCCGUAUGGAGCG, ACUCCGUUGGCGUAAUGGUAACGCGUUUCCCUCCUAAGGAGAAGAUUGCGGGUUCGAGUCCCGUACGGGUUG is lower in “yeast fitness (ln)” value: -0.22 for the first, -0.359 for the second.

First: AGUCCGUUGGCGUAAUGGUAACGCGUUUCCCUCCUAAGGAGAAGACUGCGGGUUCGAGUCCCGUAAGGAUCG
Second: ACUCCUUUGGCGUAAUGGUAACGCGUCUCCCUCCUAAGGAGACGAUUGCGGGUUCGAGUCCCGUACGGAAUG
The “yeast fitness (ln)” value of the first is lower: -0.165 for the first, -0.143 for the second.

Going from ACUCCGUUGGCGUAAUGGUAACGCGUCUCCCUCCUAAGGAGACGAUUGCGGGUUCGAGUCCCGUAUGGAGCG to GGUCCAUUGGCGUAAUGGUAACGCGUUUCCCUCCUAAGGAGAAGAUUGCGGGUUCGAGUCCCGUAUGGAGUG, the “yeast fitness (ln)” value falls from -0.0459 to -0.165.

Going from AUUCCGUUGGCGUAAUGGUAACGCGUUUCCCUCCUAAGGAGACGACUGCGGGUUCGAGUCCCGUACGGGAUG to GUUCCGUUGGCGUAAUGGUAACGCGUUUCCCUCCUAAGGAGAAGAUUGCGGGUUCGAGUCCCGUACGGAGCG, the “yeast fitness (ln)” value rises from -0.318 to -0.029.

Going from GGUCCGUUGGCGUAAUGGUAACGCGUUUCCCUCCUAAGGAGAAGAUUGCGGGUUCGAGUCCCGUAAGGAGUG to GGUCCUUUGGCGUAAUGGUAACGCGUCUCCCUCCUAAGGAGAAGAUUGCGGGUUCGAGUCCCGUACGGGAUG, the “yeast fitness (ln)” value rises from -0.228 to -0.129.

Compared with GGUCCGUUGGCGUAAUGGUAACGCGUUUCCCUCCUAAGGAGACGACUGCGGGUUCGAGUCCCGUACGGAGCG, AGUCCGUUGGCGUAAUGGUAACGCGUUUCCCUCCUAAGGAGAAGACUGCGGGUUCGAGUCCCGUAUGGAGCG is lower in “yeast fitness (ln)” value: -0.178 for the first, -0.194 for the second.

Going from AGUCCUUUGGCGUAAUGGUAACGCGUUUCCCUCCUAAGGAGAAGACUGCGGGUUCGAGUCCCGUAUGGGGUG to GGUCCUUUGGCGUAAUGGUAACGCGUCUCCCUCCUAAGGAGAAGAUUGCGGGUUCGAGUCCCGUAUGGGAUG, the “yeast fitness (ln)” value rises from -0.446 to -0.252.

First: GUUCCUUUGGCGUAAUGGUAACGCGUCUCCCUCCUAAGGAGAAGAUUGCGGGUUCGAGUCCCGUAUGGAUUG
Second: GCUCCAUUGGCGUAAUGGUAACGCGUCUCCCUCCUAAGGAGACGAUUGCGGGUUCGAGUCCCGUAUGGAGCG
The “yeast fitness (ln)” value of the first is lower: -0.302 for the first, -0.0107 for the second.

Going from GCUCCGUUGGCGUAAUGGUAACGCGUUUCCCUCCUAAGGAGACGAUUGCGGGUUCGAGUCCCGUACGGAACG to ACUCCAUUGGCGUAAUGGUAACGCGUCUCCCUCCUAAGGAGACGAUUGCGGGUUCGAGUCCCGUACGGAUUG, the “yeast fitness (ln)” value falls from -0.0298 to -0.0375.
